# Screening results (PubChem)
# Diaph act CS: activates diaphorase or chemically reduces, flagging diaphorase assay artifacts. Diaphorase/resazurin coupled assay, resorufin fluorescence, 16 min; active compounds read high; 1 = vehicle wells, 0 = NADH-free wells. activation factor at 20 µM. 0.005% of 190,000 active;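 active = diaphorase activity raised at least twofold by the compound at 20 µM; inactive = activation factor below 2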
#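 Assay system: bacterial diaphorase enzyme (C. kluyveri) / Input: enzyme 0.07 U/mL final / Medium: 50 mM HEPES pH 7.4 with 4.542 mM MgCl2, 0.005% Tween 20 / Doses: single compound dose of 20 µM, 1% DMSO final / Incubation: 16 min enzyme reaction, ambient temperature / Signal: fluorescence, excitation 544 nm and emission 590 nm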
# Diaph inh CS: inhibits diaphorase or chemically oxidizes, flagging diaphorase assay artifacts | 0.69% of 190,000 active | diaphorase resazurin-to-resorufin fluorescence, NADH, 16 min; bacterial (C. kluyveri) enzyme, not human | AID 1217 | inhibition, % at 20 µM;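 active = primary screen inhibition at 20 µM above a set limit, cut at about 50% in these data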;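 also: plate controls were DMSO with full reaction for no effect and wells lacking NADH for full effect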
#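 Test system: diaphorase enzyme from Clostridium kluyveri; amount: diaphorase at 0.14 U/mL in enzyme working solution; detection: fluorescence of resorufin formed from resazurin, Ex 544/Em 590 nm; times: reaction incubation of 16 min at room temperature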
# ROMK primary: human ROMK K+ channel modulation, primary screen. P48048. Tet-inducible ROMK, thallium flux fluorescence; actives lie on both sides. B-score at 10 µM. 2% of 130,000 active. AID 1918;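 active = signal ratio slope over the read window, or its plate-corrected B-score, at least 3 SD from the plate mean, either direction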;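 also: B-score of the F/F0 ratio slope over 7 to 12 s after thallium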
# Target sequence (P48048 whole entry, looked up): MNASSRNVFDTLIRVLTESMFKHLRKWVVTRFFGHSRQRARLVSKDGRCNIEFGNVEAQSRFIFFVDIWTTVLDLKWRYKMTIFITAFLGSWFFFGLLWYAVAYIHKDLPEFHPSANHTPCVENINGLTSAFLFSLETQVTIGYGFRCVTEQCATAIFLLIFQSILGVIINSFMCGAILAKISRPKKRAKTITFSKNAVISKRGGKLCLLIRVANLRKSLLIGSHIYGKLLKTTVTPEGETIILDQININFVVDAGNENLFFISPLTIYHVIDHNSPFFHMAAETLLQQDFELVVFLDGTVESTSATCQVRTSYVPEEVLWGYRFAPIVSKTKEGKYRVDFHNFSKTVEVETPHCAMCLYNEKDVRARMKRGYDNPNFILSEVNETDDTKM
# L major viab: reduces viability of Leishmania major promastigotes | resazurin fluorescence viability | inhibition, % at 10 µM | 9% of 200,000 active; in the data active = inhibition above about 50%;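 also: promastigotes grown with compound for 44 hours at 28 °C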
# KCC2 mod: modulators of human KCC2 chloride dependent transport; Q9H2X9; KCC2 cells, thallium flux FluoZin-2 fluorescence; B-score of Tl+ flux slope (higher = more flux/activation; lower = inhibition) at 10 µM; 2.2% of 190,000 active;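 active = thallium flux slope and its plate-corrected score both differing from the plate sample mean at a set confidence after two filtering rounds, in either direction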;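 also: slope of fluorescence scaled to starting intensity during 10 to 20 s after thallium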
# WT yeast gro inh: growth inhibition of WT yeast, mitochondrial fusion screen | mitochondrial fusion phenotypic screen, WT strain | inhibition, % at 10 µM | 2.1% of 190,000 active | AID 1362; in the data active = inhibition above about 58%; tested in S. cerevisiae
# ROMK hit retest: human ROMK channel modulation, retest confirmation; shares compounds with ROMK primary; ROMK thallium flux, fluorescence ratio; active compounds read low; normalized thallium flux (F/F0 slope) at 10 µM; 54% of 3,000 active; AID 1917;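 active = Flux at 10 µM at least 3 SD below or above vehicle control mean in one or both replicates; inconclusive = no clear call, values can overlap the other calls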
# Starred values were filed as active, the others as inactive; i = inactive; u = inconclusive; x = not tested or not shown. Only some compounds are listed: those with a hit (about 12% of all), similar ones and a draw of the others.
SMILES,Diaph act CS,Diaph inh CS,ROMK primary,L major viab,KCC2 mod,WT yeast gro inh,ROMK hit retest
CCN(CC)CCCNC(=S)N(Cc1cccs1)Cc1cc2cc3c(cc2[nH]c1=O)OCCO3,0.9,6,-11*,12,1.6,-5,0.055*
CCN1C/C(=N\S(=O)(=O)/N=C2\CN(CC)C(=O)N2CC)N(CC)C1=O,x,x,x,x,0.4,x,x
Cc1ccccc1C(=O)Nc1ccc(-c2nnc(SC(C)C(=O)O)n2C)cc1 (stereo not given),x,x,x,x,-0.42,x,0.079
Cc1ccc(CNc2ccc(N3C(=O)CC(C)C3=O)cc2[N+](=O)[O-])cc1 (stereo not given),1,1,-1.5,-6,-0.43,-1,x
Cc1cccc(-n2cc(CN(C)Cc3nccn3C)c(-c3cccc(F)c3)n2)c1,0.9,10,0.04,47,0.21,59,x
CCOc1ccc(C2=Cc3cc(OC)c(OC)cc3C(=C(Cl)Cl)O2)cc1,0.9,13,-0.16,-2,-0.47,-7,x
CCOc1ccccc1N(C(=O)c1snc(C(N)=O)c1N)C(C(=O)NCCC(C)C)c1ccco1 (stereo not given),0.6,37,-4.5*,21,-1.9,6,0.074
CCNc1ccc(C(=O)OCC)cc1NC(=O)c1cccc(S(=O)(=O)N2CCOCC2)c1,0.8,24,0.77,5,-0.045,-14,x
COc1ccccc1C(=O)C1CCCN(Cc2ccc3c(c2)OCCO3)C1 (stereo not given),x,x,x,x,-0.47,x,x
O=C1N=C2SCCN2/C1=C\c1ccc(Cl)cc1,0.9,9,-7.6*,3,-0.5,16,0.047*
Cc1c(C(=O)C(=O)N2CC=C(c3ccccc3)CC2)c2ccccc2n1C,0.6,36,x,0,-1.8,13,x
COC(=O)c1ccc(Oc2c(F)c(F)nc(N3CCOCC3)c2F)cc1,0.9,8,0.12,-1,-0.36,41,x
CCOc1ccc(NC(=S)N(CCN2CCOCC2)Cc2cc3cc4c(cc3[nH]c2=O)OCCO4)cc1,0.6,38,0.86,24,0.29,1,x
COC(=O)CCC(=O)Nc1sc2c(c1C#N)CCCC2,1,1,5.9*,-9,-0.72,12,0.089
Cc1ccc(CN=Cc2[nH]c3ccc(Br)c(Cl)c3c2O)cc1,0.8,23,-3.2*,23,-3.3,64*,0.045*
COc1ccc(OC)c(C2C3CN(C(C)C)CC=C3C(C#N)=C(N)C2(C#N)C#N)c1 (stereo not given),0.9,8,-0.96,5,x,21,x
COc1ccccc1C1C([N+](=O)[O-])=CC([N+](=O)[O-])=CN1C (stereo not given),1,4,-5*,9,-4.9,-9,0.055*
CC1Oc2ccccc2C=C1/C=N/NC(=O)c1ccccc1 (stereo not given),0.8,16,-0.74,17,1.5,8,x
CCc1ccc(NC(=O)Cc2c(C(=O)O)n(C)c3ccccc23)cc1,0.9,6,0.51,-6,-0.92,-2,x
C/C(=N\NC(=O)CC#N)c1cc2ccc(O)cc2oc1=O,0.9,9,-3.4*,0,i,-2,0.056*
Cc1nc2nc(N)nn2c(C)c1C/C=C/c1ccccc1,0.8,16,-1.2,-14,-0.45,-12,x
Cn1nc(C(=O)Nc2ccc(S(=O)(=O)Nc3ncccn3)cc2)ccc1=O,x,x,x,x,-0.11,x,x
COc1ccc(S(=O)(=O)c2cnc3ccc(OC)cc3c2N2CCC3(CC2)OCCO3)cc1,0.9,15,x,5,-0.82,4,0.05*
CCCCc1nnc(NC(=O)COc2ccc3c(C)cc(=O)oc3c2)s1,x,x,x,x,0.28,x,x
COc1cc(/C=C(\C#N)C(=O)c2c[nH]c3ccccc23)cc(OC)c1O,0.7,30,-5.6*,0,-2.9,0,0.041*
SMILES,Diaph act CS,Diaph inh CS,ROMK primary,L major viab,KCC2 mod,WT yeast gro inh,ROMK hit retest
CC(C)(C)NCC(O)COc1ccccc1C(C)(C)C (stereo not given),0.8,17,-3.8*,8,0.077,0,0.078
CC(C)(C)C(=O)Nc1nnc(SCC(=O)NCc2cccs2)s1,0.8,19,x,0,-0.25,9,x
CCOC(=O)CS(=O)(=O)c1nc(-c2ccccc2)cc(C(F)(F)F)n1,0.8,18,-4.5*,0,-0.18,14,0.059*
COc1ccc(S(=O)(=O)N2CC(C)N(S(=O)(=O)c3ccc(OC)cc3)CC2C)cc1 (stereo not given),0.7,33,x,x,x,9,x
Cc1ccccc1CSCC(=O)NCCSc1ccccn1,0.9,8,-0.9,14,x,-7,x
CCOc1ccc(N2C(=O)CC(N(Cc3ccco3)C(=O)CC)C2=O)cc1 (stereo not given),0.8,17,0.21,-4,0.33,-1,x
O=C(COc1ccccc1O)Nc1ccccc1Cl,1.1,-11,-1,-2,x,8,x
CC(C)(C)C1=CC(=O)C(=O)C(C(C)(C)C)=C1,0.3,73*,-2.3*,6,0.069,-8,0.058*
CCCCCCc1cc2cc(S(=O)(=O)c3ccc(F)c(Cl)c3)c(=O)oc2cc1O,0.9,5,x,0,0.59,49,x
CCCCn1c(=N)n(CC(O)COc2ccc(C)cc2)c2ccccc21 (stereo not given),0.9,9,-7*,101*,0.08,13,0.048*
COc1cc2c(cc1OC)C(c1cc3ccccc3oc1=O)=NC(C)(C)C2,0.9,12,-1.2,14,-0.27,4,x
COc1ccc(CNCC(O)(c2ccc(Cl)cc2)c2ccc(Cl)cc2)cc1OC,0.8,24,0.68,47,x,-2,x
CN(CCOc1ccccc1)CC(=O)Nc1ccc(Cl)cc1[N+](=O)[O-],0.9,13,0.23,-9,-0.39,40,x
Clc1ccc2nc3ccccn3c2c1,1,-2,3.6*,10,x,27,0.092
COc1ccc(CC(=O)NNc2ncnc3c2cnn3Cc2ccccc2)cc1OC,x,x,x,x,0.58,x,0.078
CN(c1ccc(C(=O)NC2CC2)cc1)S(=O)(=O)c1ccccc1,1.1,-15,x,-4,2.2,11,x
CCOc1cc(CNC2CCCC2)cc(Cl)c1OCc1ccc(F)cc1,1.1,-12,-3.8*,100*,-0.1,54,0.061*
O=C1c2oc3ccc(F)cc3c(=O)c2C(c2cccc(O)c2)N1CCCN1CCOCC1 (stereo not given),1,1,-2.3*,-4,1.4,10,0.075
COc1cc(CN2CCN(c3ccccc3F)CC2)c([N+](=O)[O-])cc1OC,0.6,40,-0.18,42,0.072,-5,x
Nc1nccc(-c2ccc(-n3cccc3)cc2)n1,1.2,-16,-0.016,1,-0.0035,-2,x
CCOc1ccc(/C=N/Nc2nc(N3CCCC3)nc(N3CCCC3)n2)cc1OC,1.1,-6,x,14,-0.24,-21,x
CCCOc1cc(N(CC)CC)ccc1/C=C(/C#N)c1nc2ccc(C)cc2[nH]1,0.9,6,-4.2*,66*,-0.83,7,0.039*
O=c1oc2ccccc2c(NCc2ccccc2)c1[N+](=O)[O-],0.9,15,0.11,3,-3.7,-5,x
